Source: PubChem (several laboratories)
CHOP inhibitor = blocks CHOP induction under ER stress; CHO-K1 CHOP-promoter luciferase, tunicamycin-induced, 15-18 h; inhibition, % at 10 µM; actives 3.8% (n = 220,000);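 active = compounds that reduced the stress-induced luciferase reporter signal by more than about 70% of percent inhibition, limit read from the data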;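 also: 0% = tunicamycin plus vehicle and 100% = wells without tunicamycin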
Lmaj promast = reduces viability of Leishmania major promastigotes | resazurin fluorescence viability | inhibition, % at 10 µM | actives 9% (n = 200,000);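 also: promastigotes grown with compound for 44 hours at 28 °C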
Arbovirus inh = blocks arbovirus infection; inhibition, % at 10 µM; actives 0.37% (n = 200,000); AID 1251; arbovirus infection cell-based antiviral screen; in the data active = inhibition above about 30%
Wee1 degr inh = inhibitors of human Wee1 degradation | HeLa Luc-Wee1K328M stability, luciferase luminescence; 100% = proteasome inhibitor MG132 effect | P30291 | reporter increase, % at 5 µM | actives 1.2% (n = 220,000) | AID 1321;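 active = activation above the mean of all tested compounds plus 3 SD, set per screening run, cut at about 8.8% in these data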;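 also: cells exposed to compound for 20 h before luminescence read; 0% = DMSO alone and 100% = MG132 at 30 µM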
Rad51 HR inh = Rad51 (human) homologous recombination inhibition | actives 0.085% (n = 200,000) | Q06609 | hRad51 DNA strand exchange, fluorescence dequenching | inhibition, % at 10 µM | AID 1385;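 active = inhibition above 40% at the single screening dose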;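 also: 0% = DMSO control wells and 100% = blanks with heterologous ssDNA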
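Assay system: Human Rad51 nucleoprotein filaments preassembled on unlabelled ssDNA | Reagent: Donor/quencher-labelled 47-bp dsDNA substrate | Doses: One concentration, 10 µM final | Times: 37 °C 15-min filament assembly, 30-min compound preincubation, 15-min exchange | Technique: Fluorescein emission 520 nm, excitation 485 nm | Benchmarks: Plate control and blank wells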
PKD1 inh = PKD1 (human) kinase inhibition | PKD1 kinase fluorescence polarization assay | inhibition, % (concentration not given with the values) | actives 0.056% (n = 200,000)
Target sequence (Q15139 whole entry, looked up): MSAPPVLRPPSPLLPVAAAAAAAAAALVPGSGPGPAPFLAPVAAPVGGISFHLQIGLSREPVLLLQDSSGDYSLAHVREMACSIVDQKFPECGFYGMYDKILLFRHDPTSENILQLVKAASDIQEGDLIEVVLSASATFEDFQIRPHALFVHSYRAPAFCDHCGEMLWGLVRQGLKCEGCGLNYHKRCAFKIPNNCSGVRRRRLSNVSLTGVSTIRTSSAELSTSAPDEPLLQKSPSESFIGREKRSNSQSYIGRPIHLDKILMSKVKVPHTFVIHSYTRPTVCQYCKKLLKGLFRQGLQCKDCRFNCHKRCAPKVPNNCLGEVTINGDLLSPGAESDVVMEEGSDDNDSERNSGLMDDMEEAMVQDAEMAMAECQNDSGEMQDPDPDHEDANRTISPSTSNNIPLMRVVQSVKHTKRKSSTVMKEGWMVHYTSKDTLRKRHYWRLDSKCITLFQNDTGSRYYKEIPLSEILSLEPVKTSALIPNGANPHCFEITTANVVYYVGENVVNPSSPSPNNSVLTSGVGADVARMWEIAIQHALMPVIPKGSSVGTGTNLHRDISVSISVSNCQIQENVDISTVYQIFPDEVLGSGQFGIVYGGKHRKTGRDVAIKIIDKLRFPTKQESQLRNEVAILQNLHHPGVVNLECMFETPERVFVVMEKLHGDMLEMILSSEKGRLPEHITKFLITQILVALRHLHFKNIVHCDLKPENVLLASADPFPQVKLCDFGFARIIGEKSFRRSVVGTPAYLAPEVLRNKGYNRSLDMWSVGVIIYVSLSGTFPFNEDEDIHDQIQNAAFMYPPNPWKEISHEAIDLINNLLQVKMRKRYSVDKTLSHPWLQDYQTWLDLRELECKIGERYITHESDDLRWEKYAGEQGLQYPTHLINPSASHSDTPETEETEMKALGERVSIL
* = called active by the depositor; · = no result given. An excerpt weighted towards active compounds, which were near 12% of everything screened. Rule as the data show it, unless noted: active = inhibition above about 50%; inactive = the rest.

SMILES	CHOP inhibitor	Lmaj promast	Arbovirus inh	Wee1 degr inh	Rad51 HR inh	PKD1 inh
CCS(=O)(=O)c1ccc(O)c(NC(=O)c2cc(OC)c(OC)c(OC)c2)c1	1.7	0.6	5.0	5.0	4.8	-2.5
CCOc1ccc(S(=O)(=O)NNC(=S)Nc2ccc(Br)cc2)cc1	32.9	62.4*	-3.2	-0.3	11.6	-0.3
CCOc1ccc(OCCCC(=O)O)cc1	12.3	-3.9	0.9	0.2	5.6	-0.6
COc1ccccc1CC(=O)Nc1ccc2nc(C)sc2c1	-12.7	61.2*	7.8	2.6	-2.3	1.5
N#CCC(=N)N1CCN(c2ccc(F)cc2)CC1	21.6	-6.8	10.1	-3.2	0.8	-2.1
CCOc1ccc(-n2c(N)c(-c3nc4ccccc4[nH]3)sc2=S)cc1	80.6*	-5.4	-6.5	-1.4	5.4	0.0
Cc1onc(-c2ccccc2Cl)c1C(=O)N1CCN(c2nc3ccccc3s2)CC1	2.5	50.6*	9.3	6.6	4.3	-2.1
O=C(CCCCCCCC(=O)c1ccccc1)c1ccccc1	25.9	-6.5	-1.2	1.6	2.6	-1.2
COC(=O)c1cc(C(=O)Nc2ccc(C)cn2)cc([N+](=O)[O-])c1	-1.2	-5.0	3.2	-2.6	-1.0	5.9
CC1CCc2nc3sc4c(c3c(N)c2C1)CCCC4 (configuration not stated)	27.2	91.8*	10.3	-1.8	·	-12.2
CS(=O)(=O)c1ccccc1-c1nc(-c2ccc([N+](=O)[O-])cc2)no1	-9.2	-1.6	5.2	-2.1	-7.2	5.5
C=CCc1ccc(OCCOc2ccc(/C=N/n3cnnc3)cc2OCC)c(OC)c1	49.8	37.2	7.0	-2.7	-4.0	-2.9
CCCOC(=O)c1ccc(NC(=O)c2ccoc2C)cc1	52.4	0.0	-4.0	0.4	-0.3	-3.3
CC1(C2CC(C(F)(F)F)n3nc(C(=O)O)cc3N2)CC1 (configuration not stated)	-11.7	-10.4	2.2	-2.7	-2.0	-3.9
CC(C)c1nc(NCCO)c2nnn(Cc3ccccc3)c2n1	12.8	-1.4	3.5	-2.5	3.0	-12.0
COc1ccc(-c2cc(-c3ccc(F)cc3)nc(N3CCN(C)CC3)n2)cc1	86.7*	39.5	7.8	-2.2	2.7	1.2
CCOC(=O)c1[nH]c(COC(=O)c2ccccc2NC(=O)c2ccco2)c(C(=O)OCC)c1C	81.3*	7.9	3.5	-2.9	-2.5	-4.0
Cc1ccc(S(=O)(=O)NCc2ccc(C(=O)N3CCN(Cc4ccccc4)CC3)cc2)cc1	22.6	76.8*	-12.6	-1.1	-8.8	-5.1
O=C(CC1COc2ccccc2O1)NCc1ccccc1 (configuration not stated)	22.4	-0.3	-4.3	-0.5	·	-1.6
CN(Cc1ccccc1)S(=O)(=O)c1ccc(C(=O)Nc2nnc(C3CC3)o2)cc1	·	99.2*	-33.3	-1.8	-5.7	7.4
O=C1CC(c2ccco2)Cc2nc(Nc3nc(-c4ccccc4)c4ccccc4n3)ncc21 (configuration not stated)	92.8*	0.3	-4.6	2.5	·	6.7
Cc1cc2nc(C)c3c(n2n1)CCC3	10.1	-13.1	2.0	2.9	3.6	-0.7
O=C(CCS(=O)(=O)c1ccccc1)Nc1cccc2c1C(=O)NC2=O	4.1	-1.0	3.0	-3.6	·	0.7
CCOc1ccc(S(=O)(=O)NCCC(=O)OCC(=O)N2CC(=O)Nc3ccccc32)cc1	6.7	-5.8	8.2	0.6	0.0	-2.6
CCOC(=O)c1sc(NC(=O)CCN2CCN(CC)CC2)c(C(=O)OCC)c1C	-13.3	99.8*	-10.7	-1.5	-0.8	-8.6
SMILES	CHOP inhibitor	Lmaj promast	Arbovirus inh	Wee1 degr inh	Rad51 HR inh	PKD1 inh
CC(=O)Nc1c(NC(=O)CC#N)[nH]c2c(c1=O)c(=O)n(C)c(=O)n2C	15.5	-7.3	-3.1	-3.9	8.6	0.2
c1ccc(OCCCN2CCCC2)cc1	-1.6	-0.3	7.4	3.9	-0.1	-0.1
O=C(NCc1cccs1)C(=O)c1cn(CC(=O)N2CCCC2)c2ccccc12	-0.1	-3.7	5.1	3.4	2.3	-3.7
Cc1ccc2[nH]c3c(=O)n(N)c(=O)[nH]c3c2c1	5.2	·	·	0.3	-12.2	·
Cc1cc(C)c2nc(NC(=O)c3ccc(OCC4CCCO4)cc3)sc2c1 (configuration not stated)	33.5	73.0*	-2.9	-1.0	1.8	-9.6
OC(CN1CCOCC1)c1ccc(F)cc1 (configuration not stated)	8.5	0.7	15.0	-2.6	-2.8	1.3
COc1ccc(-c2nsc(SCC(=O)NCC3CCCO3)n2)cc1 (configuration not stated)	-3.3	-1.0	3.6	-0.5	-1.6	-8.3
Cc1cc(C)nc(Nc2n[nH]c(-c3ccc(C(C)(C)C)cc3)n2)n1	77.1*	35.5	-2.4	-3.4	2.8	-3.7
CCOC(=O)C1CCCN(S(=O)(=O)Cc2ccccc2)C1 (configuration not stated)	45.6	-7.0	-3.0	0.5	-2.4	-2.5
O=C(N/N=C/c1ccccc1Cl)c1[nH]c2ccc(Br)cc2c1-c1ccccc1	-7.8	10.3	-5.4	11.5*	-3.1	15.2
COc1cccc(C2CCCCN2Cc2nc(-c3ccc(C)o3)oc2C)c1 (configuration not stated)	12.4	-5.8	2.0	-0.9	-9.8	-4.3
NC(=O)[C@@H]1CCCCNc2c(F)cc([N+](=O)[O-])cc2C(=O)N[C@@H](CC(=O)O)C(=O)NCC(=O)N1	-11.0	1.6	-0.5	16.8*	2.7	-0.4
CC1=CN2C(=N)/C(=C/c3ccc(Sc4ccc(C)cc4)o3)C(=O)N=C2S1	16.8	-3.4	-20.0	-0.8	2.5	2.0
Cc1ccc(C)c2c1cc(C)c1nnc(SCC(=O)NCc3ccc4c(c3)OCO4)n12	21.2	70.3*	-6.5	-3.2	0.9	2.1
Clc1cccc(Cl)c1CSc1nnc(CN2CCOCC2)n1-c1ccccc1	22.7	0.2	6.8	10.5*	-8.7	3.5
Cc1nc(NCCCN2CCOCC2)c2oc3ccccc3c2n1	-7.6	97.4*	-0.1	0.1	2.1	-5.6
O=C(O)c1ccc(N2C(=O)/C(=C/c3ccc(-c4ccc([N+](=O)[O-])cc4)o3)C=C2c2ccccc2)cc1	12.0	98.8*	105.8*	-0.7	-33.2	-1.8
CCCCOCCCn1c(-c2ccco2)nc2nc3ccccc3nc21	31.0	31.0	-4.2	-1.5	-10.7	4.7
CC1CCC(C(C)C)C(OC(=O)CSc2nnc(N)s2)C1 (configuration not stated)	15.1	63.7*	5.5	-1.1	·	-2.9
CC1CCc2c(C(=O)NCc3ccccn3)csc2C1 (configuration not stated)	-2.9	28.6	-7.2	9.0*	7.3	-11.2
CCOC(=O)C[N+](CC)(CC)CC#Cc1ccccc1	17.6	-5.0	0.4	1.5	-4.6	1.7
COc1ccc(C=O)cc1COc1ccccc1F	25.9	61.0*	-8.3	-4.4	2.6	4.1
COC(=O)c1ccc(C(=O)OC)c(NC(=S)N2CCN(c3ccccn3)CC2)c1	1.9	5.0	4.8	2.1	3.7	0.1
COc1ccc(Oc2ccc(S(=O)(=O)N3CCCCC3)cc2S(=O)(=O)N2CCCCC2)cc1	-13.9	·	35.8*	-0.8	16.1	·
